Compound activity from PubChem BioAssay.
NF-kB neuron act: compounds increasing NF-kB expression in human neuronal cells | NF-kB reporter expression; stronger effect = higher value | fold change at 12.5 µM | 1.6% of 190,000 active; in the data active = fold change above about 3.3
APP 5'UTR act: APP 5'UTR luciferase reporter activation | SH-SY5Y APP 5'UTR luciferase reporter, luminescence; zero percent = DMSO vehicle wells | activation, % at 2 µM | 1% of 190,000 active | AID 1276;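 active = activation above a set limit, based on mean plus 3 SD of controls, cut at about 140% in these data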
FLuc inh counter: Photinus pyralis luciferase inhibition counter-screen; ATPLite firefly luciferase biochemical luminescence, 10 min; inhibition, % at 10 µM; 1.5% of 200,000 active; AID 1006;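 active = inhibition above about 50% when tested at 10 µM, limit read from the data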
Target sequence (P08659 whole entry, looked up): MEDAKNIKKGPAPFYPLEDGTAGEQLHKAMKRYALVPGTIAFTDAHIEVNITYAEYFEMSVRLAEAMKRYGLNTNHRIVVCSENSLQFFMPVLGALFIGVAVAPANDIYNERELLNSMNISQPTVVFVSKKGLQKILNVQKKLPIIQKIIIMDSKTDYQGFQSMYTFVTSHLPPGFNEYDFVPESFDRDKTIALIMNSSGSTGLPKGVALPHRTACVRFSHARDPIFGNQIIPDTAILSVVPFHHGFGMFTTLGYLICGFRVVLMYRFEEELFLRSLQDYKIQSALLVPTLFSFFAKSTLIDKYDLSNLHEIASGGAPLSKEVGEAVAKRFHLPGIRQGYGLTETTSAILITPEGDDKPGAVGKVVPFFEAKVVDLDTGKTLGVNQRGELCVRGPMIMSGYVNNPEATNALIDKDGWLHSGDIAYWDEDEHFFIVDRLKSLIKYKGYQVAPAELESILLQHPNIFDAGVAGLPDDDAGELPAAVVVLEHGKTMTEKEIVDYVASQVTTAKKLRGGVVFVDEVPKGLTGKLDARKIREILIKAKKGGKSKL
FLuc stim CS: affects firefly luciferase, flagging false hits in luciferase stimulation screens; P08659; ATPlite luciferase biochemical, luminescence, 10 min; 0 = ATP-free wells, 1 = DMSO control; AID 1027; 200,000 tested, under 10 active; activation factor at 10 µM;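 active = luciferase activation factor, scaled between plate controls, of at least 2 with compound at 10 µM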
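Assay system: Luciferase/luciferin detection reagent, cell-free biochemical luciferase assay / Read-out: luciferase activation / Benchmarks: No-ATP low control, compound-free enzyme-plus-ATP high control / Medium: PBS buffer for ATP / Detection: luminescence measurement of luciferase light output / Schedule: 10 min at ambient temperature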
STAT1 act: increases IFN-gamma driven STAT1 reporter signal | 2.6% of 200,000 active | NIH 3T3 STAT1-luciferase reporter, luminescence; 100% = IFN-gamma alone, no compound | activation (% of control), % at 5.5 µM;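 active = activation above the screen-wide mean activation plus 3 SD, cut at about 130% in these data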
A number is an active result. The list is not random: actives were taken first. Their share in the collection is about 4.1%.

Results for Cc1cc2ncc(C(=O)N=CN(C)C)cn2n1 ?
NF-kB neuron act: inactive; APP 5'UTR act: inactive; FLuc inh counter: inactive; FLuc stim CS: inactive; STAT1 act: inactive

What do the screens show for `COc1cc(OC)cc(-c2nc3cc(C)ccc3o2)c1`?
NF-kB neuron act: 6.2; APP 5'UTR act: inactive; FLuc inh counter: inactive; FLuc stim CS: inactive; STAT1 act: 158

How did CC(C)(C)CC(=O)O/N=C(\N)c1ccncc1 do in these assays?
NF-kB neuron act: inactive; APP 5'UTR act: inactive; FLuc inh counter: inactive; FLuc stim CS: inactive; STAT1 act: inactive

What do the screens show for `OC1CCC(NC(=S)Nc2ccc(SC(F)F)cc2)CC1` (stereo not drawn)?
NF-kB neuron act: inactive; APP 5'UTR act: inactive; FLuc inh counter: inactive; FLuc stim CS: inactive; STAT1 act: 129

Results for CC1CC1c1ccc(/C=C(\C#N)C(=O)Nc2ccc(Cl)cc2)o1 (stereo not drawn) ?
NF-kB neuron act: inactive; APP 5'UTR act: inactive; FLuc inh counter: inactive; FLuc stim CS: inactive; STAT1 act: 141

What do the screens show for `Cc1cc(C(=O)Nc2sc(C)c(-c3ccc(F)cc3)c2C(N)=O)no1`?
NF-kB neuron act: inactive; APP 5'UTR act: inactive; FLuc inh counter: inactive; FLuc stim CS: inactive; STAT1 act: 160.9

What do the screens show for `CCc1ccc(C2=NN(C(=O)OC)C(O)(C(F)(F)F)C2)cc1` (stereo not drawn)?
NF-kB neuron act: inactive; APP 5'UTR act: 136.2; FLuc inh counter: 73.1; FLuc stim CS: inactive; STAT1 act: inactive

Results for Cc1cc(NC(=O)c2ccc([N+](=O)[O-])o2)ccc1NC(=O)c1ccco1 ?
NF-kB neuron act: 5.1; APP 5'UTR act: inactive; FLuc inh counter: inactive; FLuc stim CS: inactive; STAT1 act: inactive

What do the screens show for `CCn1nnnc1SCC(=O)Nc1nc2ccc(OC)cc2s1`?
NF-kB neuron act: inactive; APP 5'UTR act: inactive; FLuc inh counter: inactive; FLuc stim CS: inactive; STAT1 act: inactive

What do the screens show for `Cc1ccc2nc(-c3ccc(NC(=O)CCS(=O)(=O)c4ccccc4)cc3)sc2c1`?
NF-kB neuron act: 3.6; APP 5'UTR act: inactive; FLuc inh counter: inactive; FLuc stim CS: inactive; STAT1 act: inactive

What do the screens show for `Cc1ccc(C(=O)CSc2ncnc3ccccc23)o1`?
NF-kB neuron act: inactive; APP 5'UTR act: inactive; FLuc inh counter: inactive; FLuc stim CS: inactive; STAT1 act: 159.4

Results for Cc1cc2nc(-c3ccc(SCC(=O)Nc4nccs4)nc3)[nH]c2cc1C ?
NF-kB neuron act: inactive; APP 5'UTR act: 156; FLuc inh counter: inactive; FLuc stim CS: inactive; STAT1 act: inactive

Results for O=C(Cc1nn[nH]n1)NCc1ccccc1Cl ?
NF-kB neuron act: inactive; APP 5'UTR act: inactive; FLuc inh counter: inactive; FLuc stim CS: inactive; STAT1 act: inactive

How did COc1cc(C(=O)Nc2cc(-c3nc4cc(C)ccc4o3)ccc2C)cc(OC)c1OC do in these assays?
NF-kB neuron act: inactive; APP 5'UTR act: inactive; FLuc inh counter: 51; FLuc stim CS: inactive; STAT1 act: inactive

Results for CCOc1ccc(NC(=O)Nc2cccnc2)cc1 ?
NF-kB neuron act: inactive; APP 5'UTR act: inactive; FLuc inh counter: 77; FLuc stim CS: inactive; STAT1 act: inactive

What do the screens show for `O=C(CC1(O)C(=O)N(C/C=C/c2ccccc2)c2ccccc21)c1ccccn1` (stereo not drawn)?
NF-kB neuron act: 3.8; APP 5'UTR act: inactive; FLuc inh counter: inactive; FLuc stim CS: inactive; STAT1 act: inactive

What do the screens show for `O=c1c(Cl)c(Nc2cccc(Cl)c2)cnn1-c1nc2ccccc2s1`?
NF-kB neuron act: inactive; APP 5'UTR act: inactive; FLuc inh counter: inactive; FLuc stim CS: inactive; STAT1 act: 149.8

Results for Cc1csc2nc(CSc3nc4ccccc4o3)cn12 ?
NF-kB neuron act: inactive; APP 5'UTR act: inactive; FLuc inh counter: inactive; FLuc stim CS: inactive; STAT1 act: inactive

What do the screens show for `C/C(CC(C)(C)c1ccccc1)=N\NS(=O)(=O)c1ccccc1`?
NF-kB neuron act: inactive; APP 5'UTR act: inactive; FLuc inh counter: inactive; FLuc stim CS: inactive; STAT1 act: inactive

Results for CC1CCCC(C)N1C(=O)CSc1nnc(C2CCCCC2)o1 (stereo not drawn) ?
NF-kB neuron act: inactive; APP 5'UTR act: inactive; FLuc inh counter: inactive; FLuc stim CS: inactive; STAT1 act: inactive

What do the screens show for `N/C(=N\OC(=O)COc1ccc2ccccc2c1)c1ccccn1`?
NF-kB neuron act: inactive; APP 5'UTR act: inactive; FLuc inh counter: inactive; FLuc stim CS: inactive; STAT1 act: inactive

Results for Cc1ccc(C(=O)Oc2cccc(-n3cnnn3)c2)cc1 ?
NF-kB neuron act: inactive; APP 5'UTR act: inactive; FLuc inh counter: inactive; FLuc stim CS: inactive; STAT1 act: 135.3

Results for COc1ccccc1-n1cc(C(=O)N2CCCC(CO)(Cc3ccccc3C)C2)cn1 (stereo not drawn) ?
APP 5'UTR act: inactive; FLuc inh counter: inactive; FLuc stim CS: inactive; STAT1 act: inactive

Results for Cc1ccc(C2(C)NC(=O)N(CC(=O)Nc3ccc4c(c3)OCO4)C2=O)cc1 (stereo not drawn) ?
NF-kB neuron act: inactive; APP 5'UTR act: inactive; FLuc inh counter: inactive; FLuc stim CS: inactive; STAT1 act: inactive

What do the screens show for `CN1CCCN(Cc2nc(-c3ccc(Cl)cc3)no2)CC1`?
NF-kB neuron act: inactive; APP 5'UTR act: inactive; FLuc inh counter: inactive; FLuc stim CS: inactive; STAT1 act: inactive

How did N/C(=N\OC(=O)CC1CCCCC1)c1cccnc1 do in these assays?
NF-kB neuron act: inactive; APP 5'UTR act: inactive; FLuc inh counter: 65; FLuc stim CS: inactive; STAT1 act: inactive

How did CC1CCN(C(=O)COC(=O)c2ccc3c(c2)OCO3)CC1 do in these assays?
NF-kB neuron act: inactive; APP 5'UTR act: inactive; FLuc inh counter: inactive; FLuc stim CS: inactive; STAT1 act: inactive

Results for CCC(=C(c1ccc(OC)cc1)c1ccc(OC)cc1)c1cn(CC(O)CN2CCN(C)CC2)c2ccccc12 (stereo not drawn) ?
NF-kB neuron act: inactive; APP 5'UTR act: inactive; FLuc inh counter: inactive; FLuc stim CS: inactive; STAT1 act: inactive

How did Cc1ccc2ccc(C(Nc3ccccn3)c3ccccc3)c(O)c2n1 (stereo not drawn) do in these assays?
NF-kB neuron act: inactive; APP 5'UTR act: inactive; FLuc inh counter: inactive; FLuc stim CS: inactive; STAT1 act: inactive

What do the screens show for `O=[N+]([O-])c1ccc(N=NNc2ccccc2)cc1`?
NF-kB neuron act: 3.6; APP 5'UTR act: inactive; FLuc inh counter: inactive; FLuc stim CS: inactive; STAT1 act: 135

How did O=C(CSc1ncnc2ccccc12)c1cccs1 do in these assays?
NF-kB neuron act: 4.57; APP 5'UTR act: 139.2; FLuc inh counter: 70.1; FLuc stim CS: inactive; STAT1 act: inactive

How did O=[N+]([O-])c1ccc2nc(-c3ccccc3)[nH]c2c1 do in these assays?
NF-kB neuron act: inactive; APP 5'UTR act: inactive; FLuc inh counter: inactive; FLuc stim CS: inactive; STAT1 act: 140.8

How did Cc1ccccc1N=Nc1c(C)[nH]n(C(N)=S)c1=O do in these assays?
NF-kB neuron act: inactive; APP 5'UTR act: inactive; FLuc inh counter: inactive; FLuc stim CS: inactive; STAT1 act: inactive

Results for Cn1cccc1CNC(=O)Nc1ccc(Cl)c(Cl)c1 ?
NF-kB neuron act: inactive; FLuc inh counter: inactive; FLuc stim CS: inactive; STAT1 act: 135
